# In the library only some 2.2% were active in any assay of this set; here they are far more common.
# Calb biofilm kill: clotrimazole potentiators killing Candida biofilms, primary screen, with clotrimazole, Alamar Blue; C. albicans biofilm + clotrimazole; inhibition, % at 6 µM; 0.14% of 85,000 active; AID 834, 2007;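 active = inhibition above 20%; inactive = inhibition below 20%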;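 also: preformed 24 hr biofilms exposed to compound for 48 hr; 0% = biofilm without compound and 100% = blank killed by clotrimazole plus chlorhexidine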
# SF1 activator: activators of human SF-1, primary screen, cell-based, CHO-K1, Gal4-SF-1 LBD, luciferase luminescence; Steroidogenic factor 1 (Homo sapiens), Q13285; CHO-K1 Gal4-SF-1 LBD luciferase reporter; % increase over DMSO SF-1-specific signal; activation, % at 10 µM; 1.9% of 65,000 active; AID 522, 2006;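 active = activation above the mean activation of all tested compounds plus 3 SD, cut at about 50% in these data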
#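 Assay system: CHO-K1 cells co-transfected with Gal4 DBD–human SF-1 LBD, 5xGal4 luciferase reporter / Input: 4,000 cells per well / Incubation: 20 h compound exposure at 37 °C after 1 h cell settling / Detection: SteadyLite luciferase luminescence / Control set: DMSO negative control and −SF1 background wells / Replication: one test per compound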
# Mac1 fbg enh: enhancers of CD11b/CD18 adhesion to fibrinogen, primary screen, K562 cells, luminescence. 0.07% of 93,000 active. activation, % at 10 µM. AID 1499, 2009. ATPlite luminescence. Integrin beta-2 (Homo sapiens) + Integrin alpha-M (Homo sapiens), P05107+P11215;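 active = 10 µM primary screen giving 50% or more activity, confirmed by 40% or more on retest at that dose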
# MT1-MMP txn act: MT1-MMP promoter reporter activation – cell-based, luciferase luminescence, primary screen | HT1080 MT1-MMP promoter luciferase reporter, overnight; hits give high values | activation factor at 10 µM | 0.16% of 86,000 active;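 active = activation factor of at least 2 for MT1-MMP transcription at 10 µM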
# CD11b adhes inh: inhibitors of CD11b/CD18 adhesion to fibrinogen, primary screen, K562 cells, luminescence; Integrin beta-2 (Homo sapiens) + Integrin alpha-M (Homo sapiens), P05107+P11215; ATPlite luminescence; Mn2+ added to activate the integrin; inhibition, % at 10 µM; 0.54% of 93,000 active; AID 1497, 2009;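 active = primary inhibition of 50% or more at 10 µM, then 40% or more on retest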
# RORA act: activators of orphan receptor RORA, primary screen, cell-based, luminescence. Nuclear receptor ROR-alpha (Homo sapiens), P35398. activation, % at 10 µM. 1.5% of 65,000 active. CHO-K1 Gal4-RORA LBD luciferase reporter; percent increase over mock-subtracted basal signal;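 active = activation above the mean of all tested compounds plus 3 SD, cut at about 49% in these data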;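 also: 0% = DMSO-treated RORA cells and 100% = added signal equal to DMSO minus mock-transfected cells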
# Target sequence (P35398 whole entry, looked up, the tested form may be a part): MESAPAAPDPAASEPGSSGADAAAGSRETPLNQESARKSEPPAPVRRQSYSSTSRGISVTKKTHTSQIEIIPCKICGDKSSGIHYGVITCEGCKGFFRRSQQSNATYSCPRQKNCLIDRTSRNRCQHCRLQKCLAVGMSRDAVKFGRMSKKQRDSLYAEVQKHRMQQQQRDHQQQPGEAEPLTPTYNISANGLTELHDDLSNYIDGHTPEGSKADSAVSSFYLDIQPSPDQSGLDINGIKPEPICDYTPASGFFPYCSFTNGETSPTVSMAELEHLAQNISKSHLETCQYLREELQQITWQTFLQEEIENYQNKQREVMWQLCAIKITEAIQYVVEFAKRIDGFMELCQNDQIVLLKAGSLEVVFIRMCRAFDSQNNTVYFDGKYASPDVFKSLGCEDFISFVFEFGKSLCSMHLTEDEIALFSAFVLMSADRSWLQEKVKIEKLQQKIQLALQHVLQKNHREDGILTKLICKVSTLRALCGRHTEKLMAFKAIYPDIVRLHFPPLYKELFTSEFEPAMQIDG
# An asterisk follows results filed as active; x = no result given.
SMILES,Calb biofilm kill,SF1 activator,Mac1 fbg enh,MT1-MMP txn act,CD11b adhes inh,RORA act
CCOC(=O)c1cc(C)n(Cc2cccc(OC)c2OC)c1C,2.1,-5.2,-2.6,0.9,55.7*,-12.4
CCOC(=O)C1=C(CCc2ccccc2)NC(=O)NC1c1ccc(C#N)cc1 (stereo not given),x,x,x,1,x,x
Cc1nc(C)c(CCNC(=O)c2ccccc2Br)s1,x,x,1.4,x,10.9,x
O=c1sc(Nc2ccccc2)nc2ccsc12,0.3,56.0*,0.1,x,3.9,69.9*
COC(=O)[C@@]1(Cc2ccc(OC)cc2)[C@H]2c3cc(C(=O)N4CCCC4)n(Cc4cc(F)cc5c4OCOC5)c3C[C@H]2CN1C(=O)c1ccccc1,x,x,x,1.2,x,x
Clc1ccc(SCc2cn3ccsc3n2)cc1,0.4,57.7*,-5.8,1.9,9.9,30.3
NC(=O)c1oc2ccccc2c1NC(=O)C1CCCCC1,21.3*,6.7,6.2,1.1,-62.6,-3.9
CCCC[C@@H]1C[C@H]1C(NC(=O)c1ccccc1)c1ccc(C(F)(F)F)cc1 (stereo not given in full),x,x,x,1.2,x,x
Cn1c(C(=O)Nc2ccc3c(c2)OCO3)cc2sccc21,5.0,78.7*,0.4,1.2,1.7,38.4
CCc1ccc(-c2c(C)sc(NC(C)=O)c2C(N)=O)cc1,x,x,-4.6,x,-3.1,x
CCOC(=O)CC(=O)CSc1nc2c(cc1C#N)CCCCC2,9.8,59.4*,2.3,1.5,-7.0,19.0
Cc1c(-c2ccccc2)nc2ccccc2c1C(=O)NCc1cccs1,x,x,-1.3,x,3.3,x
CCOC(=O)c1ccccc1-c1csc(NS(=O)(=O)c2ccc(Cl)cc2)n1,x,x,-4.4,x,53.6*,x
O=C(c1cc(-c2cccs2)on1)N1CCOCC1,x,48.2,-1.6,1.3,4.1,50.9*
Cc1ccc(-c2cc(-c3cccc(F)c3)n[nH]2)c(O)c1,0.0,52.6*,-0.4,1.8,-0.4,68.4*
C[C@]1(C(=O)NCC2CC2)C=C[C@@H](Cc2ccccc2)N1C(=O)c1ccccc1,x,x,x,1.1,x,x
Cc1nc2ccc(NC(=O)N3CCCCC3)cc2s1,x,53.7*,1.5,1.4,-7.0,30.2
CCc1c2c(nc3cccc(OC)c13)OC(CC)C2 (stereo not given),x,x,x,1.2,x,x
CCOc1ccc2nc(N3CCC(C(=O)N4CCN(c5ccccn5)CC4)CC3)sc2c1,4.2,15.3,-2.2,1.2,-2.8,73.3*
CCOC(=O)Nc1ccc2c(c1)OCO2,8.0,x,x,1.4,x,x
O=C(NC(=S)Nc1ccc(Oc2ccccc2)cc1)c1ccc(Cl)cc1,x,x,-9.1,x,78.0*,x
Cc1ccc(S(=O)(=O)N2C(=S)SCC2(C)C)cc1,2.0,-15.8,-4.2,1,-13.2,-18.7
COc1ccc(CC(NC(C)=O)C(=O)NC2CCN(c3c4c(nc5ncnn35)CCC4)CC2)cc1 (stereo not given),6.3,-9.9,5.1,1.2,71.2,-5.8
CCOc1ccc2nc(N3CCC(C(=O)N4CCN(c5ncccn5)CC4)CC3)sc2c1,-0.7,17.5,x,1.2,x,69.5*
Cc1nn(C)c(C)c1/C=C1/SC(=S)NC1=O,x,x,-2.2,x,32.1,x
SMILES,Calb biofilm kill,SF1 activator,Mac1 fbg enh,MT1-MMP txn act,CD11b adhes inh,RORA act
S=C(NNc1ccc2ccccc2c1)NC1CCCCC1,x,x,3.8,x,-0.8,x
CC(C)CCn1cnc2c(NCc3ccccc3)ncnc21,6.7,x,-1.5,x,-9.3,x
CCN=C1S/C(=C\c2sccc2C)C(=O)N1CC,x,x,2.6,x,5.1,x
COc1ccc(Nc2nc(CC(C)=O)ns2)cc1,-1.4,x,x,1.7,x,x
CCOc1ccc(N2C(=O)c3ccccc3C2O)cc1 (stereo not given),9.7,69.4*,4.6,1.2,-3.5,11.0
CC12CCC(C/C1=N\N=C1\NC(=O)/C(=C\c3ccc(Cl)cc3)S1)C2(C)C (stereo not given),x,x,-10.6,x,96.0,x
Cc1[nH]n(-c2ccccc2)c(=O)c1N=Nc1nccs1,x,x,0.7,x,56.1*,x
CC(C)Oc1ccc(C2/C(=C(/O)c3ccc(F)cc3)C(=O)C(=O)N2CCCN(C)C)cc1 (stereo not given),9.4,4.1,x,1,x,8.9
Cc1ccccc1Cn1nnc(-c2ccc3c(c2)OCO3)n1,7.6,x,x,1.3,x,x
Brc1cccc(-c2n[nH]c(-c3ccccc3)n2)c1,9.7,65.2*,0.5,1.6,11.1,83.0*
CCOc1ccc2nc(SCC(=O)c3cccs3)sc2c1,-1.3,54.0*,-0.8,1.3,2.5,26.0
O=C(CN1CCN(Cc2ccc(Cl)cc2)C1=O)NCCCN1CCOCC1,2.2,x,6.2,x,-11.9,x
O=C(O)CC(NS(=O)(=O)c1cccc2nsnc12)c1ccc(F)cc1 (stereo not given),3.4,-1.2,-9.1,1,60.1*,-10.6
COc1cccc(S(=O)(=O)NCc2ccc(C(=O)Nc3cccc(Cl)c3)cc2)c1,x,x,1.2,x,55.2*,x
Cn1c(SCC(=O)N2c3ccccc3CCc3ccccc32)nnc1-c1ccc(O)cc1,x,x,-4.6,x,-29.1,x
O=C(CSc1nnnn1C1CC2CCC1C2)Nc1ccnc2ccccc12 (stereo not given),3.0,-75.9,-13.1,1,100.4*,-84.6
COc1ccc(-c2noc(-c3ccc(Cl)cc3)n2)cc1,8.1,28.3,-2.0,1.2,-6.8,48.7*
CCC#CCOCC(=S)Nc1ccccc1,x,x,x,1.2,x,x
Cc1ccc(CSc2nc3ccncc3[nH]2)cc1,6.0,x,-9.5,x,101.4*,x
Cc1nn(-c2nc3ccccc3s2)c(N)c1-c1ccccc1,4.4,60.0*,4.0,0.7,19.1,43.3
C=CCSc1nnc2c(n1)[nH]c1c(C)cccc12,-3.4,31.1,-0.4,1.6,7.6,84.1*
COc1ccc(Cc2nnc(NC(=O)CSc3ccc(Cl)cc3)s2)cc1OC,x,x,7.9,x,4.7,x
COc1ccc(-n2c(SCC(=O)Nc3nc(C)cs3)nnc2-c2ccoc2C)cc1,3.6,x,x,2.2*,x,x
Cc1ccc(-n2cc(-c3ccccc3)[nH]c2=O)cc1F,6.5,86.8*,4.4,1.4,17.7,39.9
CC(C)Oc1ccc(/C(O)=C2/C(=O)C(=O)N(CCCN3CCOCC3)C2c2ccncc2)cc1 (stereo not given),x,-2.1,x,1.2,x,-3.5
CSc1ncccc1-c1nc2ccccc2[nH]1,x,x,-1.5,x,0.3,x
Cc1cnc(C(=O)Nc2nnc(C)s2)cn1,7.7,1.1,2.9,1.2,9.0,-1.5
Cn1c(=O)c(C(=O)Nc2cnccn2)c(O)c2ccccc21,2.5,28.8,6.7,1.6,10.3,52.5*

# Compound activity: PubChem BioAssay, several laboratories
